Screening data (PubChem)
NR2E3 ag-1 – agonists of human NR2E3 nuclear receptor; Q9Y5X4; CHO-S Gal4-NCOR/VP16-NR2E3 two-hybrid, luciferase; inhibition of corepressor binding, % at 3.98 µM; hit rate 0.35% among 360,000;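 active = inhibition above the mean of all tested compounds plus 3 SD, cut at about 70% in these data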;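 note: higher means lower luciferase signal from less NR2E3 corepressor binding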
Target sequence (Q9Y5X4 whole entry, looked up, the tested form may be a part): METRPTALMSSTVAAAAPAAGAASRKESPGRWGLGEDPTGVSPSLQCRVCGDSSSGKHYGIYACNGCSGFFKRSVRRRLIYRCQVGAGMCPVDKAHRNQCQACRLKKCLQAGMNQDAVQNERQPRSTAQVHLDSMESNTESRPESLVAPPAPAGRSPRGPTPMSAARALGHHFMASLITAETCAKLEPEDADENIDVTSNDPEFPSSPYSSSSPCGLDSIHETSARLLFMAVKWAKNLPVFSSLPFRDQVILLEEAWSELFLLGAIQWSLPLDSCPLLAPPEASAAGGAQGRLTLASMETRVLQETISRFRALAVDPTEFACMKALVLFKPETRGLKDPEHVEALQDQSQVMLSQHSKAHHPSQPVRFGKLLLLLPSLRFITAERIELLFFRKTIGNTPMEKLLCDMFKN
NR2E3 ag-2 – agonists of human nuclear receptor NR2E3 | Q9Y5X4 | GST-NR2E3/biotin-RetCOR TR-FRET, 1536-well | inhibition of corepressor binding, % at 4.78 µM | hit rate 0.12% among 320,000 | AID 2300;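 active = percent inhibition above the cutoff of mean plus 3 SD of all tested compounds, set per screening campaign, cut at about 20% in these data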
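Material – GST-tagged NR2E3 plus biotinylated RetCOR corepressor · Quantity – NR2E3 fusion 1.35 nM · Times – 5 h incubation at 4 °C · Medium – pH 7.5 Tris-based buffer · Technique – TR-FRET, Eu(K)-anti-GST donor, streptavidin-D2 acceptor, ex 340, em 617/671 nm · Benchmarks – high control biotin, low control 0.6% DMSO · Format – 1536-well plates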
COUP-TFII inh – blocks human COUP-TFII nuclear receptor. P24468. inhibition, % at 8.6 µM. hit rate 0.7% among 370,000. AID 686940. HEK293T NGFI-A luciferase reporter, luminescence;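 active = inhibition above a per-plate cutoff, mean inhibition of test wells between control levels plus 3 SD, cut at about 38% in these data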;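 note: cells cotransfected with COUP-TFII expression vector driving the NGFI-A reporter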
GalR3 antag – blocks the human galanin receptor 3; O60755; HEK293 GalR3-CNG cAMP membrane potential fluorescence; galR3 body fused to GalR1 C-terminus; inhibition, % at 3 µM; hit rate 0.44% among 360,000; AID 651719;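 active = inhibition above the screen-wide average plus 3 SD, cut at about 13% in these data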;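 note: forskolin and galanin both at EC90 stimulate the cells; cAMP rise reported by CNG channel membrane potential dye signal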
Target sequence (O60755 1-299 limits assumed): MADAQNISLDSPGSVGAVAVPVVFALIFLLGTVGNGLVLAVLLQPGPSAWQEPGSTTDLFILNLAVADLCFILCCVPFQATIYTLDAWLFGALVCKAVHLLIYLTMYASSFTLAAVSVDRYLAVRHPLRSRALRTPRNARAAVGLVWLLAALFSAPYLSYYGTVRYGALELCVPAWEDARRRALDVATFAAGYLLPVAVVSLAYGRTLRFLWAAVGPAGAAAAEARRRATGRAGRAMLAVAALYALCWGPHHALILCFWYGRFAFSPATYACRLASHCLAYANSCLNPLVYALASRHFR
SMARCA2 activ – SMARCA2 function activation, primary screen; hit rate 1% among 370,000; AID 652017; activation, % at 9.1 µM; MG213 cells, MMTV-luciferase reporter, dexamethasone, overnight; in the data active = activation above about 7.8%
NR2E3 ag confirm – NR2E3 (human) agonism, confirmation | shares compounds with NR2E3 ag-2 | cell-free NR2E3 corepressor release, TR-FRET, 5 h | activation (reported as inhibition), % at 3.98 µM | hit rate 39% among 360 | AID 2379; in the data active = activation above about 20%
PPARg-NCOR2 ag – counter-screen for NR2E3 agonists: human PPARgamma-NCOR2 interaction agonists. shares compounds with NR2E3 ag-2. TR-FRET PPARg-NCOR2 coregulator interaction, biochemical. inhibition, % at 3.98 µM. hit rate 45% among 360; in the data active = inhibition above about 20%
Large screens that a line does not name were inactive (follow-up assays come after a bar, where shown). Most compounds without a hit are left out; they make up all but 2.2% or so of the library.

C=CCNC(=O)NC(=O)COC(=O)[C@H](C)NS(=O)(=O)c1c(C)c(C)cc(C)c1C	none
Cc1ccc(C(=O)C2=C(O)C(=O)N(Cc3ccccc3)C2c2cccnc2)o1 (centres undefined)	NR2E3 ag-2 40 (no result: COUP-TFII inh, GalR3 antag, SMARCA2 activ) | NR2E3 ag confirm inactive | PPARg-NCOR2 ag inactive
O=C(O)CSc1nc2ccccc2nc1Cc1ccccc1F	NR2E3 ag-2 54 | NR2E3 ag confirm 34 | PPARg-NCOR2 ag 36
CC(C)C(=O)Nc1ncc(Cc2ccccc2Cl)s1	none
O=C(C1=C(O)C(=O)N(Cc2ccco2)C1c1ccccc1)c1cccs1 (centres undefined)	NR2E3 ag-2 20 | NR2E3 ag confirm inactive | PPARg-NCOR2 ag inactive
CC1NC(=O)NC1CCCCCC(=O)Nc1ccc(F)cc1 (centres undefined)	NR2E3 ag-2 86 | NR2E3 ag confirm 89 | PPARg-NCOR2 ag 90
CCCOc1ccc(C2C(C(=O)c3ccc(C)o3)=C(O)C(=O)N2Cc2ccco2)cc1OCC (centres undefined)	NR2E3 ag-2 24 | NR2E3 ag confirm inactive | PPARg-NCOR2 ag inactive
COc1ccc(CCN2C(=O)C(O)=C(C(=O)c3ccco3)C2c2cccs2)cc1OC (centres undefined)	NR2E3 ag-2 24 | NR2E3 ag confirm inactive | PPARg-NCOR2 ag inactive
Cc1c(F)cccc1NC(=O)CCCCCC1NC(=O)NC1C (centres undefined)	NR2E3 ag-2 97 | NR2E3 ag confirm 89 | PPARg-NCOR2 ag 92
O=C1[C@H]2C[C@@]3(n4ccc5ccccc54)c4ccccc4N(S(=O)(=O)c4ccccc4)[C@H]3N2C(=O)CN1Cc1ccccc1	none (no result: NR2E3 ag-1, NR2E3 ag-2, GalR3 antag)
Cc1ccc(C(=O)C2=C(O)C(=O)N(c3ncccn3)C2c2ccc(Cl)cc2)o1 (centres undefined)	NR2E3 ag-2 26 | NR2E3 ag confirm inactive | PPARg-NCOR2 ag inactive
CC(OC(=O)CCC(=O)c1ccc(Cl)s1)C(=O)NC1(C#N)CCCCC1 (centres undefined)	NR2E3 ag-2 24 | NR2E3 ag confirm inactive | PPARg-NCOR2 ag inactive
Cc1c(CC(=O)NCCC(=O)O)c(=O)oc2cc3oc4c(c3cc12)CCCC4	none
CCCCC1=CC2=C(c3ccco3)C(=O)C(C)(OC(=O)c3ccc(OC)cc3)C(=O)C2=CN1c1ccccc1 (centres undefined)	NR2E3 ag-2 34 (no result: COUP-TFII inh, GalR3 antag, SMARCA2 activ) | NR2E3 ag confirm inactive | PPARg-NCOR2 ag inactive
COCCN1C(=O)C(O)=C(C(=O)c2ccco2)C1c1cccc(Oc2ccccc2)c1 (centres undefined)	NR2E3 ag-2 23 | NR2E3 ag confirm inactive | PPARg-NCOR2 ag 28
O=C(Nc1ccc(C(F)(F)F)cc1)OC1CC2CC1[C@H]1CCCCN1C2 (some centres undefined)	none (no result: NR2E3 ag-1, NR2E3 ag-2, GalR3 antag)
CC(C)CCNC(=O)C1COC(O)(C(Cc2ccccc2)NC(=O)[C@@H](NC(=O)OCc2ccccc2)C(C)C)CN1 (some centres undefined)	none (no result: NR2E3 ag-1, NR2E3 ag-2, GalR3 antag, SMARCA2 activ)
C[C@@H]1COc2cc(Br)ccc2S(=O)(=O)N1Cc1cn(CCC2OCCCO2)nn1	none (no result: NR2E3 ag-1, NR2E3 ag-2, GalR3 antag)
C#CCn1c(=NC(=O)CSC(C)=O)sc2cc(F)ccc21	NR2E3 ag-2 27 (no result: COUP-TFII inh, GalR3 antag, SMARCA2 activ) | NR2E3 ag confirm inactive | PPARg-NCOR2 ag 20
Cc1onc(-c2ccccc2Cl)c1C(=O)NC(=S)Nc1ccccc1F	none
Cc1ccc(C(=O)Nc2ccsc2C(=O)O)cc1	none
Cc1ccc(S(=O)(=O)N2CCCc3nc(-c4ccccc4)ccc32)cc1	none (no result: NR2E3 ag-1, NR2E3 ag-2)
C(=C\c1ccncc1)/c1ccccc1	none
COc1ccc(-n2c(SCC(=O)N3CCCCC3C)nnc2-c2ccncc2)cc1 (centres undefined)	none (no result: NR2E3 ag-1, NR2E3 ag-2, GalR3 antag)
COc1ccc(C(=O)O/N=C(\N)c2ccccc2)cc1	none
Cc1cc(N2C(=O)C(O)=C(C(=O)c3cc4ccccc4o3)C2c2cccc(Cl)c2)no1 (centres undefined)	NR2E3 ag-2 22 | NR2E3 ag confirm 39 | PPARg-NCOR2 ag 45
COC(=O)c1cc2c(c3c4cc(C)ccc4n(S(=O)(=O)c4ccc(OC)cc4)c13)C(=O)N(Cc1ccccc1OC)C2	none (no result: NR2E3 ag-1, NR2E3 ag-2)
COc1cccc(C2C(C(=O)c3cc4ccccc4o3)=C(O)C(=O)N2c2cc(C)on2)c1 (centres undefined)	NR2E3 ag-2 27 | NR2E3 ag confirm 26 | PPARg-NCOR2 ag 26
O=c1c2ccccc2sn1-c1ccccc1	none
S=C(NCCc1ccccc1)N1CCN(C(=S)NCCc2ccccc2)CC1	none (no result: NR2E3 ag-2)
COC(=O)C1=C(C)N(Cc2cccc(C(F)(F)F)c2)C(=NCC2CC2)NC1c1cccc(F)c1 (centres undefined)	none (no result: NR2E3 ag-1, NR2E3 ag-2)
CCN(C(=O)c1cc2c(=O)n3ccccc3nc2n1C)C1CCCCC1	none
CC(=O)Nc1ccc(/C=N\NC(=O)c2cccc(S(=O)(=O)N(C)C)c2)cc1	none (no result: NR2E3 ag-1, NR2E3 ag-2, GalR3 antag)
Cc1cc(C)n2c(Nc3ccc4c(c3)OCCO4)c(-c3ccc(C)o3)nc2n1	none
Cc1cc(N2C(=O)C(O)=C(C(=O)c3cc4ccccc4o3)C2c2ccc(Br)cc2)no1 (centres undefined)	NR2E3 ag-2 24 | NR2E3 ag confirm 25 | PPARg-NCOR2 ag 30
C=CCOc1cccc(C2C(C(=O)c3cc4ccccc4o3)=C(O)C(=O)N2c2cc(C)on2)c1 (centres undefined)	NR2E3 ag-2 24 | NR2E3 ag confirm 31 | PPARg-NCOR2 ag 33
c1ccc(-c2ccccc2C2Cc3nnccc3CN2)cc1 (centres undefined)	none (no result: NR2E3 ag-1, NR2E3 ag-2)
COc1ccc(Cl)cc1/C=C1/C(=O)ON=C1C	none
CCCCc1ccc(C2C(C#N)=C(N)SC(N)=C2C#N)s1	NR2E3 ag-2 42 (no result: NR2E3 ag-1, COUP-TFII inh, GalR3 antag, SMARCA2 activ) | NR2E3 ag confirm inactive | PPARg-NCOR2 ag inactive
Cc1ccc(S(=O)(=O)NCC(=O)OCC(=O)c2ccc(Br)s2)cc1	NR2E3 ag-2 22 | NR2E3 ag confirm inactive | PPARg-NCOR2 ag inactive
Cc1ccc(C(=O)C2=C(O)C(=O)N(Cc3cccnc3)C2c2cccc(Oc3ccccc3)c2)o1 (centres undefined)	NR2E3 ag-2 52 (no result: NR2E3 ag-1) | NR2E3 ag confirm 45 | PPARg-NCOR2 ag 41
O=C1C=C(O)c2cccc3cccc1c23	NR2E3 ag-2 23 | NR2E3 ag confirm inactive | PPARg-NCOR2 ag inactive
